Values joined by “and” are separate entries in the source; they are usually repeats but may differ in a detail not shown here. Equal values may be shown once.
test system: CHO; experiment: Effect of compound on de novo synthesis of sphingomyelin (SM) by metabolic labeling of lipids in CHO cells with radioactive serine at 1 uM; type: functional, Cricetulus griseus; settings: not given
Summary of the method: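 CHO-K1 subconfluent monolayers preincubated in serum-free medium with compound at 1 μM, 0.01% (v/v) DMSO, 4 °C for 15 min. L-[14C]serine (0.75 μCi) then added, 33 °C for 2 h. Lipids extracted, TLC-separated, labeled SM quantified by imaging analyzer and normalized to lysate protein. Reported as % of DMSO-only control; mean ± SD, n = 3.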

SMILES | Sphingomyelin synthesis, % of control
CCCCCCCCCCCC(=O)N[C@@H](CO)C[C@@H](OC)c1ccccc1 | 119%
CCCCCCCCCCCC(=O)N[C@@H](CO)[C@H](O)[C@H](O)c1ccccc1 | 17%
CCCCCCCCCCCC(=O)N[C@@H](CO)[C@@H](O)[C@H](O)c1ccccc1 | 40%
CCCCCCCCCCCC(=O)N[C@@H](COC)C[C@@H](O)c1ccccc1 | 79%
CCCCCCCCCCCC(=O)N[C@@H](CO)[C@@H](O)[C@@H](O)c1ccccc1 | 57%
CCCCCCCCCCCC(=O)N[C@@H](COC)C[C@@H](OC)c1ccccc1 | 130%
CCCCCCCCCCCC(=O)N[C@@H](CO)[C@H](O)[C@@H](O)c1ccccc1 | 28%
CCCCCCCCCCCC(=O)N[C@@H](CO)C[C@@H](O)c1ccccc1 | 8.2% and 4%

test system: CHO; experiment: Inhibitory concentration on de novo synthesis of sphingomyelin (SM) by metabolic labeling of lipids in CHO cells with radioactive serine; type: functional, cell-based; settings: Cricetulus griseus
Summary of the method: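 Compound tested at 0 to 1 μM in serum-free medium containing 0.01% (v/v) DMSO. Subconfluent CHO-K1 monolayers were preincubated at 4 °C for 15 min, then pulsed with L-[14C]serine (0.75 μCi) at 33 °C for 2 h. Labeled SM was separated by TLC, imaged, and normalized to cell protein. IC50 came from […] of a single assay series.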

SMILES | IC50
CCCCCCCCCCCCCCCC(=O)N[C@@H](CO)C[C@@H](O)c1ccccc1 | > 1000 nM
CCCCCCCCCCCCCCCCC(=O)N[C@@H](CO)C[C@@H](O)c1ccccc1 | > 1000 nM
CCCCCCCCCCCC(=O)N[C@@H](CO)C[C@@H](O)c1ccccc1 | 70 nM
CCCCCCCCCCC(=O)N[C@@H](CO)C[C@@H](O)c1ccccc1 | 110 nM
CCCCCCCCCCCCCCC(=O)N[C@@H](CO)C[C@@H](O)c1ccccc1 | 90 nM
CCCCCCCCCC(=O)N[C@@H](CO)C[C@@H](O)c1ccccc1 | 300 nM
CCCCCCCCCCCCCC(=O)N[C@@H](CO)C[C@@H](O)c1ccccc1 | 70 nM
CCCCCCCCCCCCCCCCCC(=O)N[C@@H](CO)C[C@@H](O)c1ccccc1 | > 1000 nM
CCCCCCCCCCCCC(=O)N[C@@H](CO)C[C@@H](O)c1ccccc1 | 50 nM
